Our source for the Activity and EC50 values is ChEMBL document CHEMBL1177691, “Antineoplastic agents 582. Part 1: Isolation and structure of a cyclobutane-type sesquiterpene cancer cell growth inhibitor from Coprinus cinereus (Coprinaceae)” (2010).

Converted amounts (≈) assume the structure as drawn. The source made the active and inactive calls. The rule behind the calls is not given here.

One experiment relates to Enterococcus faecalis. Kind of experiment: Antimicrobial activity against Enterococcus faecalis ATCC 29212 at 64 ug/ml by broth microdilution assay. The format is functional, organism-based. In short, it runs like this:
(§1)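 Broth microdilution susceptibility testing following NCCLS approved standards: M27-A (yeast method) and M7-A4. Each compound was tested at a single concentration of 64 μg/ml for growth inhibition of the listed strains: S. maltophilia ATCC 13637, M. luteus Presque Isle 456, S. aureus ATCC 29213, E. coli ATCC 25922, E. cloacae ATCC 13047, E. faecalis ATCC 29212, C. albicans ATCC 90028 and C. neoformans ATCC 90112.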

The next experiment relates to Candida albicans. Nature of the experiment: Antimicrobial activity against Candida albicans ATCC 90028 at 64 ug/ml by broth microdilution assay. The format is functional, organism-based. The method in brief:
as §1

Another experiment deals with Micrococcus luteus. Nature of the experiment: Antimicrobial activity against Micrococcus luteus Presque Isle 456 at 64 ug/ml by broth microdilution assay. The format is functional, organism-based. The method in brief: as §1
A further experiment relates to Staphylococcus aureus. Nature of the experiment: Antimicrobial activity against Staphylococcus aureus ATCC 29213 at 64 ug/ml by broth microdilution assay. The format is functional, organism-based. The method in brief:
as §1

The next experiment concerns Escherichia coli. Kind of experiment: Antimicrobial activity against Escherichia coli ATCC 25922 at 64 ug/ml by broth microdilution assay. The format is functional, organism-based. In short, it runs like this:
as §1

A further experiment has as its system Cryptococcus neoformans. Nature of the experiment: Antimicrobial activity against Cryptococcus neoformans ATCC 90112 at 64 ug/ml by broth microdilution assay. The format is functional, organism-based. The method in brief: as §1
A further experiment relates to Enterobacter cloacae. Nature of the experiment: Antimicrobial activity against Enterobacter cloacae ATCC 13047 at 64 ug/ml by broth microdilution assay. The format is functional, organism-based. In short, it runs like this:
as §1

In experiment [1] the test system is Stenotrophomonas maltophilia. Nature of the experiment: Antimicrobial activity against Stenotrophomonas maltophilia ATCC 13637 at 64 ug/ml by broth microdilution assay. The format is functional, organism-based. In short, it runs like this:
as §1

The subject of the next experiment is P388. Kind of experiment: Antitumor activity against mouse P388 cells after 48 hrs by Sulforhodamine B. Particulars: P388, 48 h, read-out: ED50 (the source's name). The format is functional.

Regarding `CC1(C)C[C@H]2[C@H](O)C(CO)=C3[C@H](O)C[C@]3(C)[C@H]2C1`, the result in the experiment with Enterococcus faecalis, in the experiment on Candida albicans, with Micrococcus luteus, with Staphylococcus aureus, in the experiment with Escherichia coli and in the experiment on Cryptococcus neoformans was inactive. In addition, the outcome (in the experiment with Enterobacter cloacae; in experiment [1]) was inactive.

Consider `C/C(C=O)=C1/CC[C@@]1(C)[C@@H]1C[C@](C)(CO)C[C@H]1O`, for which the EC50 with P388 is 5.3 µg/mL (≈ 21 µM). Besides, the result in the experiment on Enterococcus faecalis, in the experiment with Candida albicans, with Micrococcus luteus, in the experiment on Staphylococcus aureus, in the experiment on Escherichia coli and in the experiment with Cryptococcus neoformans was inactive. The outcome (in the experiment with Enterobacter cloacae; in experiment [1]) was inactive.

For the compound `C=C1[C@H](O)[C@H]2C[C@](C)(CO)CC2=C(C)C12CC2`, the result with Enterococcus faecalis, with Candida albicans, in the experiment with Micrococcus luteus, in the experiment with Staphylococcus aureus, in the experiment on Escherichia coli and in the experiment with Cryptococcus neoformans was inactive. For the same compound, the outcome (in the experiment with Enterobacter cloacae; in experiment [1]) was inactive.
